# According to ChEMBL document CHEMBL4834447, “A gemcitabine-based conjugate with enhanced antitumor efficacy by suppressing HIF-1α expression under hypoxia” (Bioorg Med Chem, 2021):
# Active and inactive are the calls of the source. The calls are words filed in the database; no cut-off is given here.
# Columns and labels:
# A2780 [1] = experiment: Downregulation of HIF-1alpha in human A2780 cells incubated for 24 hrs in hypoxia condition by Western blot analysis; type: functional, cell-based; details: dose 0.1-1 µM
# Outline: (§1)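 A2780 cells were treated at the indicated concentrations for 24 h under hypoxia. They were lysed in Tris-Cl pH 6.8 buffer with SDS, glycerol, β-mercaptoethanol, PMSF and aprotinin, then centrifuged at 13000 rpm for 20 min at 4 °C. Proteins were resolved by SDS-PAGE and transferred to PVDF. Blots were probed for HIF-1α, p53 and GAPDH, with secondary antibody at 1:2000 for 1 h, and detected by chemiluminescence.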
# [2] = Toxicity in BALB/c mouse xenografted with human A2780 cells assessed as effect on body weight at 125 mg/kg, iv administered for 28 days and measured on day 28; type: organism-based; details: in vivo, 672 h, time 28 day
# Outline: (§2)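 The A2780 subcutaneous xenograft was set up in female BALB/c nude mice. Weekly i.v. tail-vein dosing ran for 4 weeks, starting at 100–150 mm³ tumor size (5 mice/group), with DMF:Tween 80:5% dextrose (10:2:88) as the formulation and a 5% dextrose vehicle control. Body weight was recorded every three days over 28 days.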
# A2780 [3] = experiment: Induction of cell cycle arrest in human A2780 cells assessed as G2/M phase at 0.5 uM incubated for 24 hrs by PI staining based flow cytometry analysis (reference value: 4.66 %)
# A2780 [4] = experiment: Cytotoxicity against human A2780 cells assessed as reduction in cell viability incubated for 72 hrs in hypoxic condition by MTT assay; type: functional, cell-based; details: A2780, 72 h
# Outline: (§3)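 For the hypoxic MTT assay, cells were seeded at about 5 × 10⁴ cells/mL and preincubated 12 h under hypoxia (1% O₂, 5% CO₂, 94% N₂). They were then treated for 72 h at 37 °C with final concentrations of 1.25–80 μmol/L. MTT was added for 4 h and absorbance read at 570/630 nm. IC50 was obtained by the Bliss method; tests were repeated three times.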
# A2780 [5] = experiment: Antitumor activity against human A2780 cells xenografted in BALB/c mouse assessed as reduction in tumor volume at 125 mg/kg, iv administered for 28 days and measured on day 28 relative to control; type: functional; parameters: scale not given: the % may be the effect or the level left; details: time 28 day
# Outline: (§4)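 Female BALB/c nude mice, 5 weeks old, were implanted subcutaneously in the right armpit with 10⁷ A2780 cells in 0.1 mL PBS. At 100–150 mm³ (day 19) mice were randomized (5/group) and dosed by tail-vein injection once weekly for 4 weeks. GEM-5 was given in DMF:Tween 80:5% dextrose (10:2:88); vehicle controls received 5% dextrose. Volume was measured by caliper (V = AB²/2) every 3 days. Tumors were weighed after sacrifice, giving the tumor inhibitory rate.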
# A2780 [6] = experiment: Induction of cell cycle arrest in human A2780 cells assessed as G1 phase at 0.5 uM incubated for 24 hrs by PI staining based flow cytometry analysis (reference value: 75.23 %)
# A2780 [7] = experiment: Upregulation of p53 in human A2780 cells at 0.1 to 1 uM incubated for 24 hrs in hypoxia condition by Western blot analysis; type: functional, cell-based; details: dose 0.1-1 µM; outline: as §1
# A549 [8] = experiment: Cytotoxicity against human A549 cells assessed as reduction in cell viability incubated for 72 hrs in hypoxic condition by MTT assay; type: functional, cell-based; details: A549, 72 h; outline: as §3
# L02 [9] = experiment: Cytotoxicity against human L02 cells assessed as reduction in cell viability incubated for 72 hrs by MTT assay; type: cell-based; details: L02, 72 h
# Outline: (§5)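 In the MTT assay, logarithmic-phase cells were seeded at about 5 × 10⁴ cells/mL and preincubated 12 h. Cells were then exposed for 72 h at 37 °C under normoxia (20% O₂, 5% CO₂) to seven final concentrations, 1.25–80 μmol/L, diluted from DMSO stock. MTT (5 mg/mL) was added for 4 h, formazan was dissolved in DMSO, and absorbance was read at 570/630 nm. IC50 was calculated by the Bliss method; values are mean ± SD of three independent runs in duplicate.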
# MCF7 [10] = experiment: Cytotoxicity against human MCF7 cells assessed as reduction in cell viability incubated for 72 hrs by MTT assay; type: functional, cell-based; details: MCF7, 72 h; outline: as §5
# A2780 [11] = experiment: Induction of apoptosis in human A2780 cells assessed as early apoptotic cells at 0.5 uM incubated for 72 hrs by annexin-V-FITC and PI staining based flow cytometry analysis (reference value: 5.35 %); type: functional
# A2780 [12] = experiment: Induction of cell cycle arrest in human A2780 cells assessed as S phase at 0.5 uM incubated for 24 hrs by PI staining based flow cytometry analysis (reference value: 20.11 %)
# A2780 [13] = experiment: Antitumor activity against human A2780 cells xenografted in BALB/c mouse assessed as reduction in tumor growth at 125 mg/kg, iv administered for 28 days and measured on day 28 relative to control; type: functional; details: 672 h, time 28 day, read-out: TGI; outline: as §4
# A2780 [14] = experiment: Induction of apoptosis in human A2780 cells assessed as necrotic cells at 0.5 uM incubated for 72 hrs in hypoxic condition by annexin-V-FITC and PI staining based flow cytometry analysis (reference value: 3.04 %); type: functional
# A2780 [15] = experiment: Induction of apoptosis in human A2780 cells assessed as viable cells at 0.5 uM incubated for 72 hrs in hypoxic condition by annexin-V-FITC and PI staining based flow cytometry analysis (reference value: 81.05 %); type: functional; details: read-out: Activity
# A2780 [16] = experiment: Induction of apoptosis in human A2780 cells assessed as late apoptotic cells at 0.5 uM incubated for 72 hrs by annexin-V-FITC and PI staining based flow cytometry analysis (reference value: 1.71 %); type: functional
# A2780 [17] = experiment: Antitumor activity against human A2780 cells xenografted in BALB/c mouse assessed as reduction in tumor hypoxia at 271 mg/kg, iv administered for 28 days and measured on day 28 by DAPI staining based confocal microscopic analysis; type: functional, organism-based; details: time 28.0 day
# Outline: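 Tumor sections from the weekly i.v.-dosed A2780 xenograft mice were stained for hypoxia with the pimonidazole kit. This used FITC anti-pimonidazole antibody (1:100) plus HRP rabbit anti-FITC secondary (1:100), with DAPI for nuclei. Green hypoxic areas were imaged by confocal microscopy. Three independent experiments were run.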
# A2780 [18] = experiment: Induction of cell cycle arrest in human A2780 cells assessed as G2/M phase at 0.5 uM incubated for 24 hrs in hypoxic condition by PI staining based flow cytometry analysis (reference value: 8.38 %)
# A2780 [19] = experiment: Antitumor activity against human A2780 cells xenografted in BALB/c mouse assessed as reduction in tumor volume at 271 mg/kg, iv administered for 28 days and measured on day 28 relative to control; type: functional; parameters: scale not given: the % may be the effect or the level left; details: time 28 day; outline: as §4
# A2780 [20] = experiment: Antitumor activity against human A2780 cells xenografted in BALB/c mouse assessed as reduction in tumor growth at 271 mg/kg, iv administered for 28 days and measured on day 28 relative to control; type: functional; details: 672 h, time 28 day, read-out: TGI; outline: as §4
# A2780 [21] = experiment: Potency index, ratio of IC50 of GEM to IC50 of compound for cytotoxicity against human A2780 cells assessed as reduction in cell viability incubated for 72 hrs by MTT assay; type: functional
# Outline: (§6)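 The fold value is the IC50 of gemcitabine divided by the compound's IC50. Both IC50s come from 72 h normoxic MTT assays (1.25–80 μmol/L, Bliss method, three independent runs).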
# A549 [22] = experiment: Potency index, ratio of IC50 of GEM to IC50 of compound for cytotoxicity against human A549 cells assessed as reduction in cell viability incubated for 72 hrs by MTT assay; type: functional; outline: as §6
# A549 [23] = experiment: Cytotoxicity against human A549 cells assessed as reduction in cell viability incubated for 72 hrs by MTT assay; type: functional, cell-based; details: A549, 72 h; outline: as §5
# A2780 [24] = experiment: Induction of apoptosis in human A2780 cells assessed as necrotic cells at 0.5 uM incubated for 72 hrs by annexin-V-FITC and PI staining based flow cytometry analysis (reference value: 0.98 %); type: functional
# A2780 [25] = experiment: Induction of cell cycle arrest in human A2780 cells assessed as G1 phase at 0.5 uM incubated for 24 hrs in hypoxic condition by PI staining based flow cytometry analysis (reference value: 56.83 %)
# [26] = Toxicity in BALB/c mouse xenografted with human A2780 cells assessed as effect on body weight at 271 mg/kg, iv administered for 28 days and measured on day 28; type: organism-based; details: in vivo, 672 h, time 28 day; outline: as §2
# L02 [27] = experiment: Cytotoxicity against human L02 cells assessed as reduction in cell viability incubated for 72 hrs in hypoxic condition by MTT assay; type: cell-based; details: L02, 72 h
# A2780 [28] = experiment: Induction of apoptosis in human A2780 cells assessed as early apoptotic cells at 0.5 uM incubated for 72 hrs in hypoxic condition by annexin-V-FITC and PI staining based flow cytometry analysis (reference value: 9.74 %); type: functional
# A2780 [29] = experiment: Cytotoxicity against human A2780 cells assessed as reduction in cell viability incubated for 72 hrs by MTT assay; type: functional, cell-based; details: A2780, 72 h; outline: as §5
# A2780 [30] = experiment: Induction of apoptosis in human A2780 cells assessed as late apoptotic cells at 0.5 uM incubated for 72 hrs in hypoxic condition by annexin-V-FITC and PI staining based flow cytometry analysis (reference value: 6.17 %); type: functional
# A2780 [31] = experiment: Induction of cell cycle arrest in human A2780 cells assessed as S phase at 0.5 uM incubated for 24 hrs in hypoxic condition by PI staining based flow cytometry analysis (reference value: 34.79 %)
# MCF7 [32] = experiment: Potency index, ratio of IC50 of GEM to IC50 of compound for cytotoxicity against human MCF7 cells assessed as reduction in cell viability incubated for 72 hrs by MTT assay; type: functional; outline: as §6
# A2780 [33] = experiment: Induction of apoptosis in human A2780 cells assessed as viable cells at 0.5 uM incubated for 72 hrs by annexin-V-FITC and PI staining based flow cytometry analysis (reference value: 91.95 %); type: functional; details: read-out: Activity
# [34] = (§7) Downregulation of HIF-1alpha in human A2780 cells at 1 uM incubated for 24 hrs in hypoxia condition by Western blot analysis relative to control; type: functional; outline: as §1
# A2780 [35] = experiment: as §7; type: functional; outline: as §1
SMILES,Activity [2],Activity (A2780 [3]) [%],IC50 (A2780 [4]) [µM],Activity (A2780 [5]) [%],Activity (A2780 [6]) [%],Activity (A2780 [7]),IC50 (A549 [8]) [µM],IC50 (L02 [9]) [µM],IC50 (MCF7 [10]) [µM],Activity (A2780 [11]) [%],Activity (A2780 [12]) [%],inhibition in vivo at 125 mg/kg (A2780 [13]) [%],Activity (A2780 [14]) [%],viability at 0.5 µM (A2780 [15]) [%],Activity (A2780 [16]) [%],Activity (A2780 [18]) [%],IC50 (A549 [23]) [µM],Activity (A2780 [24]) [%],IC50 (L02 [27]) [µM],IC50 (A2780 [29]) [µM],other results
Nc1ccn([C@@H]2O[C@H](COC(=O)CCC(=O)OCc3ccc(-c4nn(Cc5ccccc5)c5ccccc45)o3)[C@@H](O)C2(F)F)c(=O)n1,Non-Toxic,19.24,0.03,46.09,17.74,Dose-Dependent Effect,3.03,4.43,2.6,3.85,63.02,55.1,1.13,18,48.82,7.99,0.37,12.08,3.04,0.13,Activity (A2780 [1]): Dose-Dependent Effect; Activity (A2780 [17]): Active; Activity (A2780 [19]): 36.61%; inhibition in vivo at 271 mg/kg (A2780 [20]): 64.6%; Ratio IC50 (A2780 [21]): 9.6; Ratio IC50 (A549 [22]): 6.2; Activity (A2780 [25]): 19.37%; Activity [26]: Non-Toxic; Activity (A2780 [28]): 48.48%; Activity (A2780 [30]): 32.41%; Activity (A2780 [31]): 72.64%; Ratio IC50 (MCF7 [32]): 2.4; viability at 0.5 µM (A2780 [33]): 35.2%
OCc1ccc(-c2nn(Cc3ccccc3)c3ccccc23)o1,–,–,20.4,–,–,inactive,25.6,> 80,> 80,–,–,–,–,–,–,–,> 80,–,26.6,> 80,Activity [34]: 50%
Cl.Nc1ccn([C@@H]2O[C@H](CO)[C@@H](O)C2(F)F)c(=O)n1 [GEMCITABINE HYDROCHLORIDE],Non-Toxic,5.95,1.38,29.37,42.51,Dose-Dependent Effect,14.7,11.9,6.35,5.02,51.54,69.7,2.44,53,34.42,2.7,2.31,8.98,4.51,1.25,Activity (A2780 [35]): inactive; Activity (A2780 [25]): 37.21%; Activity (A2780 [28]): 25%; Activity (A2780 [30]): 19.51%; Activity (A2780 [31]): 60.08%; viability at 0.5 µM (A2780 [33]): 51.6%
